Measured values: PMC2685149 (Nuclear medicine and biology, 2009)
Several values for one entry are separate records, joined by “and”; a condition that tells them apart may be missing. Equal entries are not always repeated. Bridge positions count the residues as written; N and C are the ends. Square brackets hold non-standard residues; d marks the D form. Peptide text beside a SMILES is read from it. * marks the point of attachment. DOTA = O=C(O)CN1CCN(CC(=O)O)CCN(CC(=O)*)CCN(CC(=O)O)CC1; Nle = CCCC[C@H](N)C(=O)O

How the values were obtained:
[1] = tested on: flank B16/F1 murine melanoma; conditions: cited from earlier work
[2] = tested on: B16/F10 melanoma cells; test: Cellular internalization in B16/F10 cells; assay type: cell-based, murine; conditions: after 2 h incubation, 25°C
How it was run: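 B16/F10 cells were washed with binding medium and incubated at 25°C for 20, 40, 60, 90 and 120 min (n=4) with about 200,000 cpm (0.019 pmol) of HPLC-purified 111In-labelled test peptide. Cells were rinsed with ice-cold PBS/BSA. Surface-bound activity was stripped with pH 4.5 acetate buffer (0.9% NaCl, 0.2% BSA). Cells were then lysed in 1 N NaOH for 5 min, and both fractions were gamma-counted.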

[3] = tested on: B16/F10 pulmonary metastatic melanoma-bearing C57 mice; test: Biodistribution in B16/F10 pulmonary metastatic melanoma-bearing C57 mice; assay type: in vivo, mouse; conditions: 16 days post the cell injection
How it was run: (§1)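 Lung metastases were induced in C57 mice by tail-vein injection of 0.2 million cultured B16/F10 cells and used 16 days later. Normal C57 mice served as comparators. Each mouse got 0.037 MBq of HPLC-purified 111In-labelled test peptide by tail vein. Groups of 5 were killed at 2, 4 and 24 h, and organs were weighed and gamma-counted. Blood was taken as 6.5% of body weight. Ratios compare metastatic-lung with normal-lung uptake.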

[4] = as above; assay type: in vivo, mouse; conditions: C57, mouse, 0.037 MBq; for tissue uptake at 4 h / tissue uptake at 24 h / tissue uptake at 2 h: intravenous
How it was run: as §1

[5] = Stability in mouse serum; assay type: in vitro ADME; conditions: 37°C, 24 h
[6] = Biodistribution in normal C57 mice; assay type: in vivo; conditions: C57, mouse, 0.037 MBq, total radioactivity; for dose excreted: urine, percent injected dose, normal mice, Mean±SD, n=5
[7] = tested on: B16/F10 melanoma cells; test: Cellular efflux in B16/F10 cells; assay type: cell-based, murine; conditions: 2 h after incubating cells in culture media
How it was run: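 B16/F10 cells were loaded with the HPLC-purified 111In-labelled test peptide for 2 h at 25°C, then rinsed twice with ice-cold pH 7.4 0.2% BSA/0.01 M PBS. Release of radioactivity into the culture medium was then followed. At 20, 40, 60, 90 and 120 min, cell-surface and intracellular activities were collected separately and gamma-counted.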

[8] = tested on: B16/F10 pulmonary melanoma metastases; conditions: mouse, in vivo
[9] = intestine, iv, total radioactivity
[10] = lung/blood, iv, total radioactivity
[11] = lung/kidney, iv, total radioactivity
[12] = lung/liver, iv, total radioactivity
[13] = lung/muscle, iv, total radioactivity

CCCC[C@@H]1NC(=O)[C@@H](NC(=O)[C@H](CCC(=O)O)NC(=O)CNC(=O)CN2CCN(CC(=O)O)CCN(CC(=O)O)CCN(CC(=O)O)CC2)CCCCNC(=O)C[C@@H](C(N)=O)NC(=O)[C@H](C(C)C)NC(=O)[C@@H]2CCCN2C(=O)[C@H](CCCNC(=N)N)NC(=O)CNC(=O)[C@H](Cc2c[nH]c3ccccc23)NC(=O)[C@H](CCCNC(=N)N)NC(=O)[C@@H](Cc2ccccc2)NC(=O)[C@H](Cc2c[nH]cn2)NC(=O)[C@H](CCC(=O)O)NC1=O [^111In-DOTA-GlyGlu-CycMSH, ^111In-labeled 1,4,7,10-Tetraazacyclododecane-1,4,7,10-tetraacetic acid-Gly-Glu-c[Lys-Nle-Glu-His-DPhe-Arg-Trp-Gly-Arg-Pro-Val-Asp], metal not drawn] ({DOTA}-GEK[Nle]EH[dF]RWGRPVD-NH2; lactam 3-14; C-terminus assumed)
tumor uptake ([1]; 2 h post-injection, flank B16/F1 murine melanoma-bearing mouse model): 10.40±1.40 % ID/g | reduction of renal uptake by negatively-charged -Gly-Glu- linker ([1]; 4 h post-injection, without affecting the tumor uptake): 44% | activity internalized in the cells [2]: 79.7±10.1% | uptake in metastatic melanoma-bearing lung relative to normal lung ([3]; 2 h post-injection): 25.0 times | uptake in metastatic melanoma-bearing lung relative to normal lung ([3]; 4 h post-injection): 36.6 times | uptake in metastatic melanoma-bearing lung relative to normal lung ([3]; 24 h post-injection): 9.7 times | tissue uptake dose at 2 h [4, 9]: 7.7 ± 2.05 %ID | tissue uptake dose at 4 h [4, 9]: 5.97 ± 0.48 %ID | tissue uptake dose at 24 h [4, 9]: 0.11 ± 0.03 %ID | tissue uptake at 4 h ([4]; kidneys, total radioactivity): 14.5 ± 0.21 %ID/g | tissue uptake at 24 h ([4]; kidneys, total radioactivity): 15.1 ± 0.86 %ID/g | tissue uptake at 4 h ([4]; liver, total radioactivity): 0.45 ± 0.05 %ID/g | tissue uptake at 4 h ([4]; lung): 1.83 ± 0.12 %ID/g | tissue uptake at 24 h ([4]; lung): 0.29 ± 0.06 %ID/g | tissue to tissue ratio at 2 h [4, 10]: 16.7 | tissue to tissue ratio at 4 h [4, 10]: 61 | tissue to tissue ratio at 24 h [4, 10]: 9.67 | tissue to tissue ratio at 2 h [4, 11]: 0.12 | tissue to tissue ratio at 4 h [4, 11]: 0.13 | tissue to tissue ratio at 2 h [4, 12]: 4.76 | tissue to tissue ratio at 4 h [4, 12]: 4.07 | tissue to tissue ratio at 24 h [4, 12]: 2.23 | tissue to tissue ratio at 2 h [4, 13]: 50 | tissue to tissue ratio at 4 h [4, 13]: 61 | tissue to tissue ratio at 24 h [4, 13]: 9.67 | tissue uptake at 2 h ([4]; skin, total radioactivity): 0.26 ± 0.22 %ID/g | tissue uptake at 4 h ([4]; skin, total radioactivity): 0.36 ± 0.08 %ID/g | tissue uptake at 2 h ([4]; spleen, total radioactivity): 0.26 ± 0.07 %ID/g | stability in mouse serum [5]: stable | tissue uptake dose at 2 h ([6]; intestine, iv): 7.08 ± 1.54 %ID | tissue uptake dose at 4 h ([6]; intestine, iv): 4.65 ± 0.85 %ID | tissue uptake dose at 24 h ([6]; intestine, iv): 0.11 ± 0.08 %ID | tissue uptake at 2 h ([6]; kidneys, intravenous): 14.1 ± 2.23 %ID/g | tissue uptake at 24 h ([6]; kidneys, intravenous): 13.5 ± 1.48 %ID/g | tissue uptake at 4 h ([6]; liver, intravenous): 0.38 ± 0.01 %ID/g | tissue to tissue ratio at 24 h ([6]; lung and muscle, iv): 1.5 | tissue to tissue ratio at 2 h ([6]; lung/blood, iv): 8 | tissue to tissue ratio at 4 h ([6]; lung/blood, iv): 2.5 | tissue to tissue ratio at 24 h ([6]; lung/blood, iv): 1 | tissue to tissue ratio at 2 h ([6]; lung/kidney, iv): 0.01 | tissue to tissue ratio at 4 h ([6]; lung/kidney, iv): 0.01 | tissue to tissue ratio at 4 h ([6]; lung/liver, iv): 0.13 | tissue to tissue ratio at 24 h ([6]; lung/liver, iv): 0.25 | tissue to tissue ratio at 2 h ([6]; lung/muscle, iv): 2.67 | tissue to tissue ratio at 4 h ([6]; lung/muscle, iv): 1.67 | tissue uptake at 4 h ([6]; skin, intravenous): 0.23 ± 0.08 %ID/g | tissue uptake at 2 h ([6]; stomach, intravenous): 0.14 ± 0.07 %ID/g | dose excreted ([6]; iv, 2 h post-injection): 84.7 ± 1.97% | dose excreted ([6]; iv, 4 h post-injection): 89 ± 0.92% | dose excreted ([6]; iv, 24 h post-injection): 96.06 ± 0.53% | activity remained inside the cells (efflux) [7]: 90.6±5.3% and ~90% | accumulation of activity in normal organs in whole-body SPECT/CT image [8]: extremely low
